Measurements from ChEMBL document CHEMBL1122423, “N-arylhydroxamic acid N,O-acyltransferase. Positional requirements for the substrate hydroxyl group” (J Med Chem, 1983).

Assays:
[1] = species on record: Cricetulus griseus; experiment: Inhibition of AHAT-catalyzed transacylation of 4-aminoazobenzene
How it was run: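 Partially purified hamster hepatic AHAT (2.5–3.75 mg protein) was preincubated 5 min with inhibitor (2.5 μmol in EtOH; 1 mM) before adding acyl-donor substrate (2.5 μmol) and 4-aminoazobenzene (0.375 μmol). The 2.5 mL mix held pyrophosphate pH 7, DTT and 1.15% KCl, at 37 °C in air. Stopped with TCA/EtOH; supernatant read spectrophotometrically (Booth). Percent inhibition vs control; three experiments in triplicate.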

[2] = species on record: Cricetulus griseus; experiment: Percent inhibition against AHAT when compound 8 is used as substrate at 1 mM concentration
How it was run: (§1)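 Partially purified hamster hepatic AHAT; 1 mM inhibitor (final) in ethanol was preincubated with enzyme for 5 min, then acyl donor (2.5 μmol) and 4-aminoazobenzene (0.375 μmol) were added. Mix: pyrophosphate buffer pH 7, DTT, KCl, 2.5 mL, 37 °C in air, read after 10 min. TCA-ethanol stop; spectrophotometric read-out of transacetylation. % inhibition vs control; three experiments in triplicate.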

[3] = species on record: Cricetulus griseus; experiment: Percent inhibition against AHAT when compound 10 is used as substrate at 1 mM concentration; how it was run: as §1

O=C(CO)Nc1ccc(-c2ccccc2)cc1
Transacetylation rate [1]: 0.03 nmol/min/mg

CC(=O)Nc1cc2c(cc1O)-c1ccccc1C2
Transacetylation rate [1]: 0.05 nmol/min/mg

CCN1C(=O)C=CC1=O
inhibition [2]: 77%
inhibition [3]: 86%

CC(=O)Nc1ccc(-c2ccccc2)cc1
Transacetylation rate [1]: 0.27 nmol/min/mg

CC(=O)N(O)c1ccc2c(c1)Cc1ccccc1-2
Transacetylation rate [1]: 19.3 nmol/min/mg

CC(=O)Nc1ccc(-c2ccccc2)cc1O
Transacetylation rate [1]: 0.69 nmol/min/mg

O=C(CO)Nc1ccc2c(c1)Cc1ccccc1-2
Transacetylation rate [1]: 0.02 nmol/min/mg

NC(=O)CI
inhibition [2]: 99%
inhibition [3]: 99%

CC(=O)N(O)c1ccc(-c2ccccc2)cc1
Transacetylation rate [1]: 13.3 nmol/min/mg

O=C(CO)Nc1ccc(/C=C/c2ccccc2)cc1
Transacetylation rate [1]: 0.18 nmol/min/mg

CC(=O)Nc1ccc2c(c1O)Cc1ccccc1-2
Transacetylation rate [1]: 0.11 nmol/min/mg

p-Chloromercuribenzenesulfonate
inhibition [2]: 92%
inhibition [3]: 96%

CC(=O)N(O)c1ccc(/C=C/c2ccccc2)cc1
Transacetylation rate [1]: 9.73 nmol/min/mg
